Series [1] concerns MNU-induced mammary tumours. The series can be described thus: N-methyl-N-nitrosourea. The series is classed as in vivo, female Sprague-Dawley rats. The settings on record: for increase of mammary tumour number in tumour-bearing rats compared with controls: end of study, significant for glargine only; for number of tumours per rat (tumour multiplicity, all rats): including rats bearing no tumour, 15 U/kg/day s.c. 5 days a week, at 6 weeks of treatment, high-fat diet, MNU, mean ± S.E.M., n = 30 per group.

Series [2] is classed as in vivo, female Sprague-Dawley rats. The note with it: for Final body weight: after 6 weeks of 15 U/kg s.c. 5 days per week; for Final body weight / Food intake / Body weight increase: mean ± S.E.M., n = 30; for Food intake: average over the treatment period; for Body weight increase: over 6 weeks of treatment; for blood glucose levels before the injection vs control or detemir groups: over the treatment period, n = 30 per group. The essentials:
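Female Sprague-Dawley rats on a high-fat diet (40% of calories) from 4 weeks of age were given MNU 485 μmol/kg s.c. 1 week later. Light cycle was shifted to 13:00–01:00 h. At 9 weeks, rats were randomised (n = 30/group) to saline or insulin s.c. at 11:00–12:00 h, 5 days/week, ramped 5→10→15 U/kg. Tail-nick glucometer glucose was taken before and 4 h post-injection three times weekly. Data are mean ± s.e.m., analysed by ANOVA and Waller–Duncan test.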

Series [3] is classed as in vivo, female Sprague-Dawley rats. The settings on record: 15 U/kg s.c.; for steady plasma concentrations (unit/L) up to: high-fat-fed rats, n = 6, unmetabolised glargine.
Series [4] concerns Akt (phospho-Ser473-Akt / total Akt). Briefly: Western blot of phosphorylated and total Akt in mammary tumours. The series is classed as in vivo, female Sprague-Dawley rats. The note with it: mammary tumours 4 h after last s.c. injection, 15 U/kg. In short, it runs like this:
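High-fat-fed, MNU-treated female Sprague-Dawley rats received saline or insulin s.c. 5 days/week for 6 weeks. Palpable mammary tumours were collected under ketamine/xylazine/acepromazine anaesthesia 4 h after the last injection, halved, and one half was snap-frozen in liquid nitrogen for Western blotting of phosphorylated and total Akt.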
For orientation: Immunoblotting shows a protein as a band on a membrane.

For series [5] the following is noted: ref not given, cited from earlier work.

Marks after values point to notes of the source that are not given here.

For the substance “NPH: NPH (unmodified human insulin), purchased from Eli Lilly, Canada”, the “increase of mammary tumour number in tumour-bearing rats compared with controls” value (from here on “increase of mammary tumour number”) in series [1] is “approximately doubled”. In series [2], the Final body weight was 346 ± 7 g, the Food intake is 21.1 ± 1.4 g/day, the Body weight increase is on record as 98.7 ± 4.5^a g and the “blood glucose levels before the injection vs control or detemir groups” value was “slightly higher”.

Regarding detemir, the “steady plasma concentrations (unit/L) up to” value in series [3] was “up to 9 h”. Besides, in series [1], the “number of tumours per rat (tumour multiplicity, all rats)” value was 1.4 ± 0.4 and the “increase of mammary tumour number” value is listed as “approximately doubled”. In addition, in series [2], the Final body weight was found to be 338 ± 6 g, the Food intake was found to be 19.7 ± 0.8 g/day and the Body weight increase amounted to 80.7 ± 3.9 g. Also, the “ratio of phosphorylated (active) Akt to total Akt vs control group” value in series [4] was “higher”.

Take glargine: the “steady plasma concentrations (unit/L) up to” value in series [3] is “up to 9 h”. In series [3] (insulin-resistant rats, partial recovery of plasma glucose at 9 h), the “peak of glucose-lowering action” value was 1.5 to 4 h. For the same substance, in series [5] (humans), the “sustained action after subcutaneous injection in humans” value is “over 20 h”. In addition, the “sustained action after subcutaneous injection” value in series [5] (species not given, general statement) is “up to 24 h”. Moreover, in series [1], the “number of tumours per rat (tumour multiplicity, all rats)” value turned out to be 1.5 ± 0.4 and the “increase of mammary tumour number” value was determined as 2 fold. Also, in series [2], the Final body weight was 343 ± 5 g, the Food intake is given as 21.1 ± 1.2 g/day, the Body weight increase was found to be 93.8 ± 4.4 g and the “blood glucose levels before the injection vs control or detemir groups” value is “slightly higher”. Further, the “ratio of phosphorylated (active) Akt to total Akt vs control group” value in series [4] is recorded as “higher”.

The values above are taken from publication PMC5958747 (Endocrine Connections, 2018).
